Usually IC50 stands for the concentration that inhibits the measured activity by half. The TGI is the concentration at which net growth stops. Low values mean greater sensitivity of the cells, high ones lower sensitivity of the cells. Broadly, the GI50 is the concentration that inhibits growth by half. Low readings indicate greater sensitivity of the cells, high ones lower sensitivity of the cells.

Molecules are shown by their SMILES. “Also recorded” adds a separate entry of the source.

Series [1] concerns human cervical epitheloid carcinoma (HeLa) cells. Nature of the series: Growth inhibition of HeLa cells. Format: cell-based. As to conditions: read-out: HeLa IC50, MTT after 7 d, triplicate. The essentials: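 Seeded at 1 × 10^4 cells/well, 1 h, then test compound 0–100 μM for 7 d. Freshly prepared MTT (5 mg/mL) added for 4 h, absorbance read at 570 nm (reference 630 nm). Triplicate, averaged; IC50 = 50% growth inhibition.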

Series [2] concerns unstimulated normal cells (resting lymphocytes, PBMC). Nature of the series: Growth inhibition of normal cells: resting lymphocytes. Format: cell-based. To be noted: read-out: lymph (resting) IC50; resting human lymphocytes (PBMC), MTT, 3 d. The essentials:
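Human lymphocytes (PBMCs) from preservative-free heparinised peripheral blood, left unstimulated (no PHA-P), run like the HeLa MTT assay: 1 × 10^4 cells/well, test compound 0–100 μM, but exposure 3 d. Freshly prepared MTT (5 mg/mL) added for 4 h; absorbance at 570 nm (reference 630 nm). Triplicate; IC50 as 50% growth inhibition.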

A short description of the next series: stability in solution. Format: physicochemical. As to conditions: in solution (dichloromethane for 4).
The nature of series [3]: in vivo hollow fiber studies.
A further series relates to COLO 205. As to the kind of experiment: DTP 60-cell-line panel: COLO 205. Type of series: cell-based. As to conditions: colon COLO205.
A further series concerns OVCAR-3. Nature of the series: DTP 60-cell-line panel: OVCAR-3. Type of series: cell-based. As to conditions: ovarian OVCAR-3, Table 3.
The subject of the next series is RPMI-8226. As to the kind of experiment: DTP 60-cell-line panel: RPMI-8226. Format: cell-based. As to conditions: leukemia RPMI-8226, Tables 3, 4.
A further series concerns leukemia SR cell line. Nature of the series: DTP 60-cell-line panel: SR. Format: cell-based.
The next series concerns UACC-62. Nature of the series: DTP 60-cell-line panel: UACC-62. Format: cell-based. To be noted: melanoma UACC-62.
In another series the test system is A549/ATCC. Nature of the series: DTP 60-cell-line panel: A549/ATCC. Type of series: cell-based. To be noted: nonsmall cell lung A549/ATCC, Tables 3, 4.
For series [4], the system named is panel of 60 cancer cell lines. Nature of the series: DTP. Type of series: cell-based. To be noted: for TGI range / TGI Δ: 60 cell lines (log scale).
The next series concerns KM12. As to the kind of experiment: DTP 60-cell-line panel: KM12. As to conditions: colon KM12; Table 3. Format: cell-based.
Another series deals with RXF393. As to the kind of experiment: DTP 60-cell-line panel: RXF393. Format: cell-based. To be noted: renal RXF393, Table 3.
In a further series the test system is IGROV ovarian cell line. As to conditions: cited from earlier work.

On to `S=C([S][Au][PH](c1ccccc1)(c1ccccc1)c1ccccc1)n1cccn1` [Compound 1, Pyrazolyl-1-dithiocarbamato-triphenylphosphinogold(I)], for which the IC50 is 2.56 ± 0.12 µM in series [1] and 9.05 ± 3.5 µM in series [2].

Turning to `Cc1cc(C)n(C(=S)[S][Au-][P+](c2ccccc2)(c2ccccc2)c2ccccc2)n1` [Compound 2, 3,5-dimethylpyrazolyl-1-dithiocarbamato-triphenylphosphinogold(I)], the IC50 in [1] was found to be 2.63 ± 0.1 µM; in [2] it was 9.53 ± 3.18 µM.

`S=C([S][Au][PH](c1ccccc1)(c1ccccc1)c1ccccc1)n1ncc2ccccc21` [Compound 3, Indazolyl-1-dithiocarbamato-triphenylphosphinogold(I)]: the values for the IC50 in series [1] and in [2] were 2.56 ± 0.17 µM and 14 ± 10.5 µM, respectively.

Regarding `S=C([S][Au][PH](CC[PH]([Au][S]C(=S)n1cccn1)(c1ccccc1)c1ccccc1)(c1ccccc1)c1ccccc1)n1cccn1` [Compound 4, Bis-(pyrazolyl-1-dithiocarbamato)-bis-(diphenylphosphino)ethane Dinuclear Gold(I)], in the series “stability in solution”, the stability in solution entry is on record as “readily transforming to the Au18 cluster”.

With `S=C([S][Au][PH](CCC[PH]([Au][S]C(=S)n1cccn1)(c1ccccc1)c1ccccc1)(c1ccccc1)c1ccccc1)n1cccn1` [Compound 7, Bis(pyrazol-1-yldithiocarbamato)-bis-(diphenylphosphino)propane Dinuclear Gold(I)], the concentration for half-maximal inhibition (IC50) came out at 3.07 ± 0.48 µM in [1] and 7.05 ± 2.02 µM in [2].

`Cc1cc(C)n(C(=S)[S][Au-][P+](CCC[P+]([Au-][S]C(=S)n2nc(C)cc2C)(c2ccccc2)c2ccccc2)(c2ccccc2)c2ccccc2)n1` [Compound 8, Bis(3,5-dimethylpyrazol-1-yldithiocarbamato)-bis-(diphenylphosphino)propane Dinuclear Gold(I)]: the IC50 in series [1] turned out to be 6.96 ± 0.51 µM; in series [2] it was 6.13 ± 2.92 µM.

For the compound `S=C([S][Au-][P+](CCC[P+]([Au-][S]C(=S)n1ncc2ccccc21)(c1ccccc1)c1ccccc1)(c1ccccc1)c1ccccc1)n1ncc2ccccc21` [Compound 9, Bis(indazol-1-yldithiocarbamato)-bis-(diphenylphosphino)propane Dinuclear Gold(I)], the IC50 in series [1] is 3.38 ± 0.3 µM; in [2], 18.5 ± 3.88 µM.

As for `S=C([S][Au-][P+](CCCCCC[P+]([Au-][S]C(=S)n1cccn1)(c1ccccc1)c1ccccc1)(c1ccccc1)c1ccccc1)n1cccn1` [Compound 10, Dinuclear Bis(pyrazol-1-yldithiocarbamato)-bis-(diphenylphosphino)hexane Gold(I)], the activity in vivo entry in [3] was “not so great”. For the same compound, the concentration for total growth inhibition (TGI) was more than 100 µM in the series on COLO 205 (Table 3); 14.20 µM in the series on OVCAR-3; 0.53 µM in the series on RPMI-8226; 2.41 µM in the series with leukemia SR cell line (Tables 3, 4); more than 100 µM in the series with UACC-62 (Table 3); more than 100 µM with A549/ATCC. This compound displayed a total growth inhibition concentration (TGI) in the series on KM12 of 1.73 µM. The 50% growth inhibitory concentration (GI50) is 0.31 µM in the series with COLO 205 (Tables 3, 4); 0.7 µM with OVCAR-3; 0.19 µM with RPMI-8226; 0.19 µM in the series on leukemia SR cell line (Tables 3, 4); 0.38 µM in the series on UACC-62 (Tables 3, 4); 0.38 µM with A549/ATCC. Also, the GI50 in the series with KM12 was determined as 0.43 µM; with RXF393, 0.45 µM. Further, the CC50 was more than 100 µM in the series with COLO 205 (read-out: LC50, Tables 3, 4); more than 100 µM in the series with OVCAR-3 (read-out: LC50); more than 100 µM in the series on RPMI-8226 (read-out: LC50); more than 100 µM with leukemia SR cell line (read-out: LC50, Tables 3, 4); more than 100 µM in the series on UACC-62 (read-out: LC50, Tables 3, 4); more than 100 µM in the series with A549/ATCC (read-out: LC50). The CC50 with RXF393 (read-out: LC50) was more than 100 µM. The 50% inhibitory concentration (IC50) was found to be 0.51 ± 0.08 µM in series [1] and 18.9 ± 5.66 µM in series [2]. For the same compound, the TGI range in series [4] is recorded as 2.28. In addition, in series [4], the “TGI Δ” value turned out to be 1.92.

For `Cc1cc(C)n(C(=S)[S][Au][PH](CCCCCC[PH]([Au][S]C(=S)n2nc(C)cc2C)(c2ccccc2)c2ccccc2)(c2ccccc2)c2ccccc2)n1` [Compound 11, Dinuclear Bis(3,5-dimethylpyrazol-1-yldithiocarbamato)-bis-(diphenylphosphino)hexane Gold(I)], the activity in vivo entry in [3] was “could not be delivered to the targets; also recorded: not so great”. The IC50 in series [1] is 0.14 ± 0.01 µM. In series [4], the TGI range is listed as 2.38 and the “TGI Δ” value worked out at 1.87. In [4] (median over 60 cell lines (log scale)), the “GI50 MG-MID” value is “–6.25”. The half-maximal inhibitory concentration (IC50) in series [2] is 18.2 ± 15.9 µM.

Regarding `S=C([S][Au-][P+](CCCCCC[P+]([Au-][S]C(=S)n1ncc2ccccc21)(c1ccccc1)c1ccccc1)(c1ccccc1)c1ccccc1)n1ncc2ccccc21` [Compound 12, Dinuclear Bis(indazol-1-yldithiocarbamato)-bis-(diphenylphosphino)hexane Gold(I)], the IC50 in series [1] is 4.04 ± 0.49 µM; in series [2], 37.7 ± 12.6 µM.

Take `CCN(CC)C(=S)[S][Au][PH](CC)(CC)CC` [[(Et3P)Au(S2CNEt2)]]: the ID50 with IGROV ovarian cell line is 0.012 µg/mL.

For the compound `N.N.[Cl][Pt][Cl]` [cis-platin, reference compound], the IC50 in [1] was found to be 0.45 ± 0.09 µM.

The values are drawn from article PMC3993921 (Inorganic Chemistry, 2014).
